m5-HT2A agonist = mouse Htr2a agonists via beta-arrestin recruitment, primary screen, cell-based, luminescence; AID 624169, 2012; activation, % at 7.6 µM; 360,000 compounds, 0.66% hits; CHO-K1 mHTR2A beta-arrestin complementation; percent of 30 µM serotonin response; 5-hydroxytryptamine receptor 2A (Mus musculus), P35363;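 active = activation above a run cutoff, the mean activation of all tested compounds plus 3 SD, cut at about 14% in these data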;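 also: 0% = plate median of compound wells and 100% = 30 µM serotonin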
ANO1 activ = TMEM16A chloride channel activators or potentiators, primary screen, cell-based, HTS. HEK293 TMEM16A/YFP-H148Q/I152L, iodide quench fluorescence; active compounds read low. B-score at 10 µM. 340,000 compounds, 0.3% hits. AID 623877, 2012;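 active = fluorescence-ratio B-score plate-corrected deviation score at least 3 library SD below zero, with starting fluorescence score within 5 deviations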;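 also: channel opened by trigger with iodide after compound preincubation; score built on the fluorescence ratio of max minus min over baseline; more negative score means more quench and so TMEM16A activation or potentiation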
Target sequence (Q8BHY3 whole entry, looked up): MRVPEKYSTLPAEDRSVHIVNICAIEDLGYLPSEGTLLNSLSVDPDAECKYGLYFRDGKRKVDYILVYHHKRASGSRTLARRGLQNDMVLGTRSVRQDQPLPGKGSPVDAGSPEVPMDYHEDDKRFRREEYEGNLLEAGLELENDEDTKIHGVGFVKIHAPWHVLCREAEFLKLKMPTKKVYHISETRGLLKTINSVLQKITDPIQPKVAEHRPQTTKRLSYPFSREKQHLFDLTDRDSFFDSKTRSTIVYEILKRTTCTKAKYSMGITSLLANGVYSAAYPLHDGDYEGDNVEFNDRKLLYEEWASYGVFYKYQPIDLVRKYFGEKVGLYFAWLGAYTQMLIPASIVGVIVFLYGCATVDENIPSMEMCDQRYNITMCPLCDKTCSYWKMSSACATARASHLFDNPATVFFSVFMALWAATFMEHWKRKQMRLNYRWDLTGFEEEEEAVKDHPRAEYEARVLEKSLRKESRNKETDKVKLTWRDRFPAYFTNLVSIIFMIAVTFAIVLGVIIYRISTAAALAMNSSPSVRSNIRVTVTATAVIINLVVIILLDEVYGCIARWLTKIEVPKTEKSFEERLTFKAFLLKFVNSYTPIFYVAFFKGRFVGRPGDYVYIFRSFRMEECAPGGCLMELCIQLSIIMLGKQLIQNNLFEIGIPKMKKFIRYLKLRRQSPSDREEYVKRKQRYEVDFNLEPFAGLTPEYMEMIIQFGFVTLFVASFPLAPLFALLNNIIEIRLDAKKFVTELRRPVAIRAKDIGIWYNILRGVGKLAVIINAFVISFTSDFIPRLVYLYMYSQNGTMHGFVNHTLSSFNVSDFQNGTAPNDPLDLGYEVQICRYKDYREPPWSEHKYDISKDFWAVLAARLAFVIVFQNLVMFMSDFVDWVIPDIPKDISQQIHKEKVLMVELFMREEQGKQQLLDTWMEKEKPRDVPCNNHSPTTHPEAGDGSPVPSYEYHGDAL
MC4R antagonist = MC4R antagonists of cAMP signaling, primary screen, cell-based, TR-FRET, antagonist arm of biased-ligand search; Melanocortin receptor 4 (Homo sapiens), P32245; inhibition, % at 6.5 µM; MC4R-expressing cells, MTII-stimulated cAMP, LANCE TR-FRET; AID 540295, 2011; 360,000 compounds, 0.48% hits;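 active = inhibition above its plate's cutoff, the mean of tested wells on that plate plus 3 SD, cut at about 29% in these data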;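 also: 0% = Melanotan II alone and 100% = Melanotan II plus saturating MCL0020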
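Assay system: U2OS cells stably expressing human melanocortin 4 receptor (MC4R) / Dosing: 6.5 µM / Timing: compound 30 min, challenge 1 h, detection 1 h / Measured by: Eu-cAMP/anti-cAMP TR-FRET, emission 671 nm / Replicates: singlicate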
beta cell repl = inducers of MIN6 beta-cell proliferation, primary screen, ATP luminescence, uHTS; MIN6 cells proliferation, ATPlite luminescence, 48 h; cells starved in 0.2% serum; 100% = growth in 10% serum; proliferation, % at 10 µM; 330,000 compounds, 0.29% hits; AID 2380, 2010;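 active = compounds whose signal lies at least 3.5 SD above the mean of all wells on their plate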;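 also: 0% = DMSO-treated cells in low-serum medium and 100% = 10% serum control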
MC4R barr agon = MC4R agonists recruiting beta-arrestin, primary screen, cell-based, luminescence, agonist arm of biased-ligand search. Melanocortin receptor 4 (Homo sapiens), P32245. U2OS MC4R beta-arrestin complementation; percent of melanotan II response, DMSO zero. activation, % at 8.9 µM. 360,000 compounds, 0.98% hits. AID 540308, 2011;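 active = activation above a per-plate cutoff, the mean activation of sample wells on that plate plus 3 SD, cut at about 8% in these data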
TMEM16A inh = TMEM16A chloride channel inhibitors, primary screen, cell-based, HTS | 310,000 compounds, 1.2% hits | HEK293 TMEM16A/YFP iodide influx fluorescence, ionomycin | normalized B-score (activity score, 25-100; higher = stronger inhibition) at 10 µM | Anoctamin-1 (Mus musculus), Q8BHY3;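 active = ratio plate-corrected score three or more library SD toward inhibition, starting fluorescence score within five deviations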;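 also: score derived from kinetic fluorescence span divided by baseline fluorescence per well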
OPRM1 ag = OPRM1 agonists via beta-arrestin recruitment, confirmation, counter-screen for mouse HTR2A agonist project, cell-based, luminescence, single concentration. shares compounds with m5-HT2A agonist. U2OS OPRM1 beta-arrestin PathHunter; DMSO 0%, DAMGO 9.3 µM 100%. activation, % at 9.3 µM. 2,300 compounds, 5.3% hits;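 active = mean activation above the mean of DMSO-only wells plus 3 SD, cut at about 0.5% in these data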
HTR2A ag conf = mouse HTR2A agonists, beta-arrestin recruitment, confirmation, cell-based, luminescence, CHO-K1 PathHunter, triplicate. shares compounds with m5-HT2A agonist. DMSO 0%, 30 µM serotonin 100%. activation, % at 7.6 µM. 2,300 compounds, 19% hits. AID 624381, 2012;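 active = mean activation across triplicates above the hit threshold derived in the original primary screen, cut at about 15% in these data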
Numbers without * were called inactive; i = inactive; x = no result shown. Sampled rows, rich in hits. Any-hit rate of the full collection: about 3.4%.

SMILES	m5-HT2A agonist	ANO1 activ	MC4R antagonist	beta cell repl	MC4R barr agon	TMEM16A inh	OPRM1 ag	HTR2A ag conf
COc1ccc2[nH]cc(CCNS(=O)(=O)c3ccc(NC(C)=O)cc3)c2c1	31*	i	5	0	-1	i	0	15*
c1ccc2c(c1)oc1c(-c3ccc4nccn4c3)cccc12	-1	x	-2	x	1	x	x	x
Cc1ccccc1CC(=O)N1CCN(S(=O)(=O)c2cccs2)CC1	16*	i	15	2	-4	i	0	-5
O=c1cc(C(F)(F)F)nc(SCc2cccc3ccccc23)[nH]1	18*	i	-3	-8	1	25*	-1	5
CCC(c1nnnn1-c1ccc2c(c1)OCCO2)N1CCN(C/C=C/c2ccccc2)CC1 (centres undefined)	20*	x	x	x	x	x	-1	62*
CC(C)C(=O)Nc1c2c(nn1-c1ccc(F)cc1)CSC2	16*	i	1	-1	-2	i	-1	-2
CCc1nc2ccc(C(=O)N(C)C(C)C)cn2c1N(CC)Cc1cccc(Br)c1	-1	x	5	x	2	x	x	x
CCOc1ccccc1NC(=O)COC(=O)CN(C)S(=O)(=O)c1ccc(C)cc1	2	i	17	-1	-2	i	x	x
CC(=O)N1CCOc2cc(S(=O)(=O)N3CCN(c4ccccc4)CC3)c(Cl)cc21	25*	i	-3	3	-1	i	-1	-5
O=C(Nc1ccncc1)C1CC(=O)N(Cc2ccccc2)C1 (centres undefined)	4	i	4	x	-5	x	x	x
O=C1Nc2ccccc2/C1=C/c1ccc([N+](=O)[O-])cc1	28*	i	-12	-7	0	i	1.0*	-1
CC1CC(C)(C)NC(=S)N1CCCC(=O)NCc1ccccc1 (centres undefined)	15*	i	17	-4	3	i	-1	-1
Cc1nc(-c2nc(-c3c(C(=O)NNC(=O)Nc4cccc(Cl)c4)noc3C)cs2)cs1	19*	i	0	-4	-2	i	-1	52*
CCn1c(N2CCN(Cc3ccc([N+](=O)[O-])cc3)CC2)nc2ccccc21	0	i	6	-3	-1	i	x	x
Cc1cccc(NC(=O)c2cc3c(=O)n4ccccc4nc3n(CC(C)C)c2=N)c1	15*	i	7	-6	-1	i	0	2
CN1OC[C@@H]2CN(Cc3cc(Cl)cc(Cl)c3)[C@H](c3cccc(Oc4ccccc4)c3)C[C@@H]21	15*	x	-1	x	-1	x	-1	-3
Cc1nc2oc3c(NCc4ccccn4)ncnc3c2c2c1COC(C)(C)C2	2	i	1	5	-1	i	x	x
COCCN(C(=O)CNC(=O)c1ccco1)C(C(=O)NC1CCCC1)c1ccc(F)cc1 (centres undefined)	3	i	0	-1	-1	i	x	x
COc1c(/C=C2\SC(=Nc3ccccc3Cl)NC2=O)cccc1[N+](=O)[O-]	1	i	0	-5	-1	i	x	x
Cc1ccc(CCNC(=O)C2CCCN(c3ncnc4c3nc3n4CCCCC3)C2)cc1 (centres undefined)	-2	i	5	1	-3	i	x	x
COc1ccc(-c2cc(C(=O)Nc3ccc(NC(C)=O)cc3)[nH]n2)c(C)c1	21*	x	-3	x	-1	x	-1	-7
COc1ccc(CCNC(=O)c2c(Cl)ccc(Cl)c2OC)cc1OC	31*	i	11	-3	-1	i	-1	-5
Cc1cccc(C(=O)N2CCN(Cc3ccc4c(c3)OCO4)CC2)c1	15*	i	-4	2	1	i	0	7
COc1cc(NC(=O)c2noc3c2CCCC3)c(OC)cc1Cl	0	i	4	-1	1	i	x	x
CC(C)[C@H](NC(=O)C1CC(=O)N(c2ccc3c(c2)OCCO3)C1)C(=O)NC1CCCC1 (some centres undefined)	22*	i	6	0	-2	i	-1	-3
SMILES	m5-HT2A agonist	ANO1 activ	MC4R antagonist	beta cell repl	MC4R barr agon	TMEM16A inh	OPRM1 ag	HTR2A ag conf
COc1cc(C2=NOC(C(=O)NCc3ccccn3)C2)cc(OC)c1OC (centres undefined)	3	i	17	0	0	i	x	x
CCN(CC)CCn1c(NC(=O)c2ccc(Cl)cc2)nc2ccccc21	18*	i	4	-2	-3	i	x	12
COc1cccc(C(=O)Nc2nnc(S(=O)(=O)N(C)Cc3ccccc3)s2)c1	22*	i	8	-6	-1	i	0	0
O=C(Nc1nc2ccccc2s1)c1ccc(F)cc1	53*	i	13	-4	-1	i	0	-3
CCOC(=O)CNC(=O)CSc1nnc(C)c(=O)[nH]1	2	i	10	0	-1	i	x	x
CCCNC(=O)C1(C)CCCN(C(=O)c2ccc3snnc3c2)C1 (centres undefined)	0	x	14	x	1	x	x	x
O=C(c1ccco1)N1CCN(CCCCN2C(=O)c3ccccc3C2=O)CC1	17*	i	4	-1	0	i	-1	54*
Cc1cc(C(=O)N2CCC2(C)C(=O)Nc2ccc3[nH]ncc3c2)nn1C (centres undefined)	-4	x	1	x	-1	x	x	x
COc1ccc(-c2nnc3sc(COc4ccccc4)nn23)cc1	3	i	3	-1	1	i	x	x
Cc1ccc(NC(=O)c2ccc(Cl)c(S(=O)(=O)N3CCCC3)c2)nc1	0	i	-5	3	-3	i	x	x
CC(=O)Nc1cc2nc(C)n(Cc3ccccc3)c2nc1C	6	i	6	-1	-1	i	x	x
O=C(NC1CCN(Cc2ccccc2)CC1)c1cn(-c2ccccc2)nc1-c1cccnc1	-14	i	6	0	-1	i	x	x
